In ChEMBL document CHEMBL1143790, “Effect of substituents on diarylmethanes for antitubercular activity” (2007):
≈ marks a conversion by molar mass, not a printed value.

Tests used:
Format in all cases: functional
[1] = tested on: Mycobacterium tuberculosis; assay: Antitubercular activity against Mycobacterium tuberculosis H37Rv by BACTEC method
Summary of the method: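 Radiometric BACTEC 12B (7H12) broth; compounds from 1 mg/mL DMSO stock, DMSO-only controls, isoniazid and rifampin references. H37Rv inoculated at 10⁴–10⁵ CFU/mL, plus 1:100-diluted inoculum control. Incubated at 37 °C with daily GI readings until the 1:100 control reached GI 30. MIC was the concentration giving a final GI below the 1:100 control ([…] inhibition).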

[2] = Selectivity index, IC50 for vero cells to MIC for Mycobacterium tuberculosis H37Rv
[3] = tested on: Mycobacterium tuberculosis; assay: Antitubercular activity against Mycobacterium tuberculosis H37Rv by MABA assay
[4] = tested on: Mycobacterium tuberculosis; assay: Antitubercular activity against Mycobacterium tuberculosis H37Rv by microdilution method
Summary of the method: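 Agar microdilution: serial two-fold compound dilutions in 7H10 agar, with H37Rv as test organism. MIC was the concentration completely inhibiting growth and colony-forming ability of M. tuberculosis.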

Compound CCN(CC)CCOc1ccc(C(c2ccc(OC)cc2)c2cc3ccccc3c3ccccc23)cc1 (centres undefined) has an MIC [1] of 6.25 µg/mL (≈ 12.8 µM), a Selectivity index [2] of 20 and an MIC [3] of 6.25 µg/mL (≈ 12.8 µM). It also gave an MIC [4] of 6.25 µg/mL (≈ 12.8 µM).
With COc1ccc(C(c2ccc(OCCN(C)C)cc2)c2cc3ccccc3c3ccccc23)cc1 (centres undefined) the MIC [1] was 12.5 µg/mL (≈ 27.1 µM), the MIC [3] was 25 µg/mL (≈ 54.2 µM) and the MIC [4] was 25 µg/mL (≈ 54.2 µM).
Compound COc1ccc(C(c2ccc(OCCN3CCCC3)cc2)c2cn(S(=O)(=O)c3ccccc3)c3ccccc23)cc1 (centres undefined) has an MIC [3] of 12.5 µg/mL (≈ 22.1 µM) and an MIC [4] of 12.5 µg/mL (≈ 22.1 µM).
With COc1ccc(C(c2ccc(OCCN3CCCC3)cc2)c2cc3ccccc3c3ccccc23)cc1 (centres undefined) the MIC [1] was 6.25 µg/mL (≈ 12.8 µM), the Selectivity index [2] was 20 and the MIC [3] was 6.25 µg/mL (≈ 12.8 µM). The MIC [4] was 6.25 µg/mL (≈ 12.8 µM).
In the case of COc1ccc(C(c2ccc(OCCN(C)C)cc2)c2cn(S(=O)(=O)c3ccccc3)c3ccccc23)cc1 (centres undefined), the MIC [3] is reported as > 25 µg/mL and the MIC [4] is reported as > 12.5 µg/mL.
Compound CCN(CC)CCOc1ccc(C(c2ccc(OC)cc2)c2cn(S(=O)(=O)c3ccccc3)c3ccccc23)cc1 (centres undefined) has an MIC [3] of 12.5 µg/mL (≈ 22 µM) and an MIC [4] of 12.5 µg/mL (≈ 22 µM).
CN(C)CCOc1ccc(C(c2ccc(O)cc2)c2cc3ccccc3c3ccccc23)cc1 (centres undefined) gave an MIC [1] of 12.5 µg/mL (≈ 27.9 µM), an MIC [3] of 25 µg/mL (≈ 55.9 µM) and an MIC [4] of 12.5 µg/mL (≈ 27.9 µM).
In the case of COc1ccc(C(c2ccc(OCCN3CCCCC3)cc2)c2cc3ccccc3c3ccccc23)cc1 (centres undefined), the MIC [1] is reported as 6.25 µg/mL (≈ 12.5 µM), the Selectivity index [2] is reported as 10 and the MIC [3] is reported as 6.25 µg/mL (≈ 12.5 µM). The MIC [4] was 6.25 µg/mL (≈ 12.5 µM).
Compound COc1ccc(C(c2ccc(OCCN3CCCCCC3)cc2)c2cn(S(=O)(=O)c3ccccc3)c3ccccc23)cc1 (centres undefined) has an MIC [1] of 12.5 µg/mL (≈ 21 µM), an MIC [3] of 12.5 µg/mL (≈ 21 µM) and an MIC [4] of 12.5 µg/mL (≈ 21 µM).
For COc1ccc(Cc2ccc(OCCN(C)C)cc2)cc1, the MIC [3] was > 25 µg/mL and the MIC [4] was > 25 µg/mL.
Work on COc1ccc(C(c2ccc(OCCN(C)C)cc2)c2c3ccccc3cc3ccccc23)cc1 (centres undefined) yielded an MIC [3] of 12.5 µg/mL (≈ 27.1 µM) and an MIC [4] of 12.5 µg/mL (≈ 27.1 µM).
CCN(CC)CCOc1ccc(C(c2ccc(O)cc2)c2cc3ccccc3c3ccccc23)cc1 (centres undefined) showed an MIC [1] of 12.5 µg/mL (≈ 26.3 µM), an MIC [3] of 25 µg/mL (≈ 52.6 µM) and an MIC [4] of 12.5 µg/mL (≈ 26.3 µM).
With COc1ccc(C(c2ccc(OCCN3CCCCC3)cc2)c2cccnc2)cc1 (centres undefined) the MIC [1] was 12.5 µg/mL (≈ 31.1 µM), the MIC [3] was > 25 µg/mL and the MIC [4] was > 25 µg/mL.
In the case of COc1ccc(C(c2ccc(OCCN3CCCCC3)cc2)c2cn(S(=O)(=O)c3ccccc3)c3ccccc23)cc1 (centres undefined), the MIC [1] is reported as 6.25 µg/mL (≈ 10.8 µM), the Selectivity index [2] is reported as 10 and the MIC [3] is reported as 6.25 µg/mL (≈ 10.8 µM). The MIC [4] was 6.25 µg/mL (≈ 10.8 µM).
For COc1ccc(Cc2ccc(OCCN3CCCCC3)cc2)cc1, the MIC [3] was > 25 µg/mL and the MIC [4] was > 25 µg/mL.
For CCN(CC)CCOc1ccc(C(c2ccc(OC)cc2)c2cccnc2)cc1 (centres undefined), the MIC [1] was 12.5 µg/mL (≈ 32 µM), the MIC [3] was > 25 µg/mL and the MIC [4] was > 25 µg/mL.
In the case of COc1ccc(C(c2ccc(OCCN3CCCC3)cc2)c2cccnc2)cc1 (centres undefined), the MIC [1] is reported as 12.5 µg/mL (≈ 32.2 µM), the MIC [3] is reported as > 25 µg/mL and the MIC [4] is reported as > 25 µg/mL.
In the case of Oc1ccc(C(c2ccc(OCCN3CCCCC3)cc2)c2cc3ccccc3c3ccccc23)cc1 (centres undefined), the MIC [1] is reported as 12.5 µg/mL (≈ 25.6 µM), the MIC [3] is reported as 25 µg/mL (≈ 51.3 µM) and the MIC [4] is reported as 12.5 µg/mL (≈ 25.6 µM).
For COc1ccc(C(c2ccc(OCCN(C)C)cc2)c2cccnc2)cc1 (centres undefined), the MIC [3] was > 25 µg/mL and the MIC [4] was > 25 µg/mL.
